ChEMBL document CHEMBL1158956, “Biologically active metabolites from Xenorhabdus spp., Part 2. Benzopyran-1-one derivatives with gastroprotective activity” (1991)
Values after ≈ are worked out from the molar mass of the structure shown. Active and inactive are the calls of the source. No cut-off for these calls is given here.

Key:
[1] = system: Micrococcus luteus; assay: Antimicrobial activity against Sarcina lutea ATCC 8740; assay type: functional
How it was run: (§1)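 MIC by blood agar screen: DST agar with 10% defibrinated horse blood; inocula were undiluted overnight broth cultures; plates incubated aerobically overnight at 37°.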

[2] = system: Citrobacter freundii; assay: Antimicrobial activity against Citrobacter freundii ES; assay type: functional; how it was run: as §1
[3] = system: Priestia megaterium; assay: Antimicrobial activity against Bacillus megaterium NCIB 9376; assay type: functional; how it was run: as §1
[4] = system: Candida albicans; assay: Antimicrobial activity against Candida albicans at 128 ug/ml after 2 days by twofold dilution method; assay type: functional, organism-based
How it was run: (§2)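 Microtiter MIC with twofold dilutions in defined (Yeast Nitrogen Base + 1% glucose) and complex (Sabouraud's glucose) broth; compound from DMSO stock, final DMSO <1%; inocula 10^3 and 10^5 cells/ml; incubated 2 days at 37°.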

[5] = system: Rattus norvegicus; assay: Antiulcerogenic activity in stress-induced Wistar rat assessed as protection from ulcer at 5 mg/kg, po; assay type: functional
[6] = system: Candida parapsilosis; assay: Antimicrobial activity against Candida parapsilosis at 128 ug/ml after 2 days by twofold dilution method; assay type: functional, organism-based; how it was run: as §2
[7] = system: Aspergillus fumigatus; assay: Antimicrobial activity against Aspergillus fumigatus at […] after 2 days by tube dilution method; assay type: functional, organism-based
How it was run: (§3)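 Tube dilution MIC in defined medium (Yeast Nitrogen Base + 1% glucose) and complex medium (Sabouraud's glucose broth); compound dissolved in DMSO, final DMSO <1%; tenfold dilutions 100 to 0.1 μg/ml; inoculum 10^4 spores/ml; 2 days at 37°.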

[8] = system: Trichophyton rubrum; assay: Antimicrobial activity against Trichophyton rubrum at 128 ug/ml after 11 days by twofold dilution method; assay type: functional, organism-based
[9] = system: Corynebacterium xerosis; assay: Antimicrobial activity against Corynebacterium xerosis NCTC 9755; assay type: functional; how it was run: as §1
[10] = system: Salmonella typhimurium; assay: Antimicrobial activity against Salmonella Typhimurium CT10; assay type: functional, Salmonella enterica subsp. enterica serovar Typhimurium; conditions: Salmonella enterica; how it was run: as §1
[11] = system: Rattus norvegicus; assay: Antiulcerogenic activity in stress-induced Wistar rat assessed as protection from ulcer at 10 mg/kg, po; assay type: functional
[12] = system: Escherichia coli; assay: Antimicrobial activity against Escherichia coli DCO; assay type: functional; how it was run: as §1
[13] = system: Pseudomonas aeruginosa; assay: Antimicrobial activity against Pseudomonas aeruginosa 1771P; assay type: functional; how it was run: as §1
[14] = system: Escherichia coli; assay: Antimicrobial activity against Escherichia coli 10418; assay type: functional; how it was run: as §1
[15] = system: Staphylococcus aureus; assay: Antimicrobial activity against Staphylococcus aureus Oxford NCTC 6571; assay type: functional; how it was run: as §1
[16] = system: Proteus mirabilis; assay: Antimicrobial activity against Proteus mirabilis C977; assay type: functional; how it was run: as §1
[17] = system: Staphylococcus aureus; assay: Antimicrobial activity against Staphylococcus aureus V573; assay type: functional; how it was run: as §1
[18] = system: Enterobacter cloacae; assay: Antimicrobial activity against Enterobacter cloacae N1; assay type: functional; how it was run: as §1
[19] = system: Trichophyton mentagrophytes; assay: Antimicrobial activity against Trichophyton mentagrophytes at 128 ug/ml after 11 days by twofold dilution method; assay type: functional, organism-based
[20] = system: Streptococcus pyogenes; assay: Antimicrobial activity against Streptococcus pyogenes CN10; assay type: functional; how it was run: as §1
[21] = system: Escherichia coli; assay: Antimicrobial activity against Escherichia coli ESS; assay type: functional; how it was run: as §1
[22] = system: Aspergillus niger; assay: Antimicrobial activity against Aspergillus niger at […] after 2 days by tube dilution method; assay type: functional, organism-based; how it was run: as §3
[23] = system: Klebsiella aerogenes; assay: Antimicrobial activity against Klebsiella aerogenes A; assay type: functional; how it was run: as §1
[24] = system: Rattus norvegicus; assay: Antiulcerogenic activity in stress-induced Wistar rat assessed as protection from ulcer at 25 mg/kg, po; assay type: functional
[25] = system: Acinetobacter lwoffii; assay: Antimicrobial activity against Acinetobacter lwoffii BRL 2400; assay type: functional; how it was run: as §1
[26] = system: Streptococcus sanguinis; assay: Antimicrobial activity against Streptococcus sanguis ATCC 10556; assay type: functional; how it was run: as §1
[27] = system: Cryptococcus neoformans; assay: Antimicrobial activity against Cryptococcus neoformans; assay type: functional; how it was run: as §2

SMILES	MIC [1] [µg/mL]	MIC [2] [µg/mL]	MIC [3] [µg/mL]	MIC [9] [µg/mL]	MIC [10] [µg/mL]	Activity [11] [%]	MIC [12] [µg/mL]	MIC [13] [µg/mL]	MIC [14] [µg/mL]	MIC [15] [µg/mL]	MIC [16] [µg/mL]	MIC [17] [µg/mL]	MIC [18] [µg/mL]	MIC [20] [µg/mL]	MIC [21] [µg/mL]	MIC [23] [µg/mL]	Activity [24] [%]	MIC [25] [µg/mL]	MIC [26] [µg/mL]	also measured
CC(C)CC(NC(=O)C(O)C(O)C1CCCN1)C1Cc2cccc(O)c2C(=O)O1 (stereo unspecified) [XENOCOUMACIN 2]	5 (≈ 12.3 µM)	> 100	5 (≈ 12.3 µM)	5 (≈ 12.3 µM)	> 100	61	> 100	> 100	50 (≈ 123 µM)	5 (≈ 12.3 µM)	> 100	> 100	> 100	5 (≈ 12.3 µM)	2.5 (≈ 6.15 µM)	> 100	70	5 (≈ 12.3 µM)	10 (≈ 24.6 µM)	Activity [4]: inactive; Activity [5]: 26%; Activity [6]: inactive; Activity [7]: inactive; Activity [8]: inactive; Activity [19]: inactive; Activity [22]: inactive
CC(C)CC(NC(=O)C(O)C(O)C(N)CCCNC(=N)N)C1Cc2cccc(O)c2C(=O)O1 (stereo unspecified) [XENOCOUMACIN 1]	1 (≈ 2.15 µM)	> 100	2.5 (≈ 5.37 µM)	1 (≈ 2.15 µM)	> 100	8	10 (≈ 21.5 µM)	> 100	2.5 (≈ 5.37 µM)	10 (≈ 21.5 µM)	> 100	25 (≈ 53.7 µM)	> 100	1 (≈ 2.15 µM)	0.5 (≈ 1.07 µM)	> 100	74	2.5 (≈ 5.37 µM)	10 (≈ 21.5 µM)	MIC [27]: 0.125 µg/mL (≈ 0.268 µM)
